# Columns and labels:
# [1] = Metabolic stability in human plasma assessed as parent compound remaining at 1 ug/ml measured after 2 hrs by LC-MS/MS analysis; type: ADME, cell-free; conditions: at 1 µg/mL, read-out: Stability
# How it was run: (§1)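 Compound at 1 μg/mL final (from 20 μg/mL DMSO stock; 5% DMSO) incubated in K2EDTA plasma (female CD-1 mouse or human) at 37 °C with shaking. Aliquots quenched in 1:1 MeCN/MeOH with verapamil; parent and released PAS measured by high-resolution LC-MS/MS; percent parent remaining versus initial concentration at 120 min.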
# [2] = AUC in CD-1 mouse plasma assessed as para-aminosalicylic acid AUC at 10 mg/kg, po administered as single dose and measured up to 5 hrs by HPLC-MS/MS analysis; type: ADME, organism-based; set-up: time < 5 hrs, dose 10 mg/kg, route po; conditions: in vivo
# How it was run: (§2)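 Snapshot PK: single oral gavage at 10 mg/kg in 5% dimethylacetamide:60% PEG 300:35% (5% dextrose in water) solution to female CD-1 mice (n = 2). Tail-vein blood (K2EDTA) at 0.5, 1, 3, 5 h; plasma protein-precipitated in MeCN with internal standard, prodrug and released PAS quantified by LC-MS/MS; AUC by non-compartmental analysis.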
# [3] = Metabolic stability in CD-1 mouse plasma assessed as parent compound remaining at 1 ug/ml measured after 2 hrs by LC-MS/MS analysis; type: ADME, cell-free; conditions: at 1 µg/mL, read-out: Stability; how it was run: as §1
# [4] = AUC in CD-1 mouse at 10 mg/kg, po administered as single dose and measured up to 5 hrs by LC-MS/MS analysis; type: ADME, organism-based; set-up: dose 10 mg/kg, time < 5 hrs, route po; conditions: in vivo; how it was run: as §2
# [5] = tested on: Mycobacterium tuberculosis; test: Antimycobacterial activity against Mycobacterium tuberculosis H37Rv assessed as inhibition of bacterial growth measured after 10 days by microbroth dilution method; type: functional; conditions: 240 h, time 10 day
# [6] = Ratio of compound AUC to para-aminosalicylic acid AUC in CD-1 mouse; type: ADME; conditions: in vivo
# [7] = AUC in CD-1 mouse at 25 mg/kg, po administered as single dose and measured up to 24 hrs by LC-MS/MS analysis; type: ADME, organism-based; set-up: dose 25 mg/kg, time < 24 hrs, route po; conditions: in vivo
# How it was run: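 Female CD-1 mice (n = 3) given a single oral gavage dose of 25 mg/kg as a 0.5% CMC/0.5% Tween 80 suspension. Tail-vein blood was drawn at 0.5, 1, 3, 5, 7 and 24 h into K2EDTA and plasma stored at −80 °C. Only PAS was quantified, by LC-MS/MS after MeCN precipitation.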
# [8] = AUC in CD-1 mouse plasma assessed as para-aminosalicylic acid AUC at 25 mg/kg, po administered as single dose and measured up to 24 hrs by LC-MS/MS analysis; type: ADME, organism-based; set-up: dose 25 mg/kg, time < 24 hrs, route po; conditions: in vivo
# [9] = tested on: Mycobacterium tuberculosis; test: Antimycobacterial activity against drug susceptible Mycobacterium tuberculosis H37Rv assessed as inhibition of bacterial growth measured after 2 weeks by microbroth dilution method; type: functional; conditions: 336 h
# How it was run: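 Diluted 1000-fold into 96-well plates with 2-fold serial compound dilutions and incubated at 37 °C for 2 weeks. Growth scored by mirror at 1 and 2 weeks. MIC is the lowest concentration completely inhibiting growth; tested in duplicate. DMSO, isoniazid and linezolid served as controls.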
# [10] = AUC in CD-1 mouse plasma assessed as para-aminosalicylic acid AUC at 25 mg/kg, po administered as single dose and measured up to 5 hrs by LC-MS/MS analysis; type: ADME, organism-based; set-up: dose 25 mg/kg, time < 5 hrs, route po; conditions: in vivo
# How it was run: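 Female CD-1 mice (n = 2) dosed once by oral gavage at 25 mg/kg in 5% dimethylacetamide:60% PEG 300:35% (5% dextrose in water). Lateral tail-vein blood into K2EDTA at 0.5, 1, 3, 5 h; plasma analysed by LC-MS/MS after MeCN precipitation with internal standard; AUC over 5 h by non-compartmental fit.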
Structure (SMILES),"remaining at 2 h, 1 ug/ml [1] [%]","remaining at 2 h, 1 ug/ml [3] [%]",MIC90 [5] [µM],Ratio AUC [6],further results
COC(=O)c1ccc(N)cc1O,94,84,64,0.2,AUC [2]: 53 ng·h/mL; AUC at 5 h [4]: 1700 ng·h/mL
[N-]=[N+]=Nc1ccc(C(=O)O)c(O)c1,–,–,128,430,AUC [7]: 900000 ng·h/mL
CC(C)(C)C(=O)OCOC(=O)c1ccc(N)cc1O,15,0,–,–,AUC [2]: 460 ng·h/mL; AUC [8]: 300 ng·h/mL
CNc1ccc(C(=O)O)c(O)c1,–,–,> 128,59,AUC [7]: 130000 ng·h/mL
CCOC(=O)c1cc(F)c(N)cc1O,–,–,> 128,0.02,–
CNc1ccc(C(=O)OC)c(O)c1,96,90,–,–,AUC at 5 h [4]: 78 ng·h/mL
Cl.Nc1cc(O)c(C(=O)O)c(F)c1,–,–,64,1.2,AUC [7]: 2400 ng·h/mL
CC(C)OC(=O)OC(C)OC(=O)c1ccc(N)cc1O (centres undefined),24,0,–,–,AUC [2]: 190 ng·h/mL
Cl.Nc1ccc(C(=O)O)c(O)c1F,–,–,32,1.9,AUC [7]: 4000 ng·h/mL
CC(C)OC(=O)c1ccc(N)cc1O,93,94,> 128,0.6,AUC at 5 h [4]: 230 ng·h/mL
Nc1cc(O)c(C(=O)O)cc1F,–,–,8,4.9,AUC [7]: 10000 ng·h/mL; MIC90 [9]: 6.3 µM
Cc1oc(=O)oc1COC(=O)c1ccc(N)cc1O,0,0,–,–,AUC [10]: 250 ng·h/mL
CC(OC(=O)c1ccc(N)cc1O)OC(=O)C(C)(C)C (centres undefined),0,0,–,–,AUC [10]: 190 ng·h/mL
CC(C)OC(=O)OCOC(=O)c1ccc(N)cc1O,0,0,–,–,AUC [2]: 19 ng·h/mL
CCOC(=O)c1ccc(N)cc1O,94,92,2,0.1,AUC at 5 h [4]: 44 ng·h/mL
Nc1ccc(C(=O)O)c(O)c1 [AMINOSALICYLIC ACID],–,–,0.5,1,AUC [2]: 380 ng·h/mL; AUC [8]: 3400 ng·h/mL; MIC90 [9]: 0.2 µM
CC(=O)NC[C@H]1CN(c2ccc(N3CCOCC3)c(F)c2)C(=O)O1 [LINEZOLID],–,–,–,–,MIC90 [9]: 0.7 µM

# Source: ChEMBL document CHEMBL5131498, “Synthesis and biological evaluation of orally active prodrugs and analogs of para-aminosalicylic acid (PAS)” (Eur J Med Chem, 2022)
